Assay [1] has as its target Beta-lactamase (Escherichia coli K-12) (UniProt P00811). In words: Percentage inhibition against beta-Lactamase in the presence of detergent 0.01% Triton X-100 was determined at a concentration of 20 uM. The method in brief: (§1)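 AmpC β-lactamase (expressed and purified from E. coli) assayed in 50 mM KPi, pH 7.0, at room temperature. Enzyme and inhibitor were preincubated for 5 min before the nitrocefin substrate (200 μM) was added, and hydrolysis was followed kinetically. For the detergent lines, Triton X-100, made fresh daily as a 1% (v/v) stock in 50 mM KPi, was used at a final 0.01%.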

Assay [2] has as its target T1, Beta-lactamase (Escherichia coli K-12, UniProt P00811). In words: Inhibitory activity against Amp C beta-Lactamase.
For assay [3], the target named is Beta-lactamase (Escherichia coli K-12) (UniProt P00811). In words: Percentage inhibition against beta-Lactamase in the absence of detergent Triton X-100 was determined at a concentration of 20 uM. In short, it runs like this: as §1
Beta-lactamase (Escherichia coli K-12), sequence (P00811 whole entry): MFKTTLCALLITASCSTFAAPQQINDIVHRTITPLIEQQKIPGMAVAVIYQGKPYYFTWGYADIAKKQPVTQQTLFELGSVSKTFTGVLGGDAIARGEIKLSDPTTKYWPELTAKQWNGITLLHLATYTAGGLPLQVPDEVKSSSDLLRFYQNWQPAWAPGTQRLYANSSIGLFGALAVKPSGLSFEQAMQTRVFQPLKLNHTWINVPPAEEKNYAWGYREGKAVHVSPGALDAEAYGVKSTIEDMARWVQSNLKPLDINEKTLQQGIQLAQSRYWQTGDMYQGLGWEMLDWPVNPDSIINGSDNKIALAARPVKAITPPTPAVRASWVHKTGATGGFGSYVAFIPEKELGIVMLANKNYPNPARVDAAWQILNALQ
Assay [4] has the same target. Nature of the assay: Percentage inhibition against beta-Lactamase in the presence of detergent 0.01% Triton X-100 was determined at a concentration of 5 uM. In short, it runs like this: (§2)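 AmpC β-lactamase (E. coli-expressed, purified) assayed in 50 mM KPi, pH 7.0, at room temperature. Enzyme and inhibitor preincubated 5 min before substrate addition. Inhibitors were typically diluted from 10 mM DMSO stocks into KPi. Where present, Triton X-100 was at 0.01% final, from a 1% (v/v) stock in 50 mM KPi freshly prepared daily.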

For assay [5] the target is unchanged. In words: Percentage inhibition against beta-Lactamase in the absence of detergent Triton X-100 was determined at a concentration of 5 uM. The method in brief: as §2
Assay [6] has the same target. In words: Percentage inhibition against beta-Lactamase in the absence of detergent Triton X-100 was determined at a concentration of 0.6 uM. The method in brief:
as §1

Assay [7] has the same target. Nature of the assay: Percentage inhibition against beta-Lactamase in the presence of detergent 0.01% Triton X-100 was determined at a concentration of 0.6 uM. The method in brief:
as §1

For assay [8] the target is unchanged. As to conditions: 30 uM.
Assay [9] has the same target. In words: Percentage inhibition of Beta-lactamase at KPi (Potassium Phosphate) stock concentration of 5.9 uM. In short, it runs like this:
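Compound dissolved directly in 50 mM KPi with no DMSO, stock level set by UV–vis spectra correlated with DMSO-diluted solutions. Tested against AmpC β-lactamase in 50 mM KPi, pH 7.0, room temperature, with 5 min enzyme–inhibitor preincubation. Value reported as percent inhibition.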

The target is the same in assay [10]. In words: Percentage inhibition against beta-Lactamase in the absence of detergent Triton X-100 was determined at a concentration of 25 uM. In short, it runs like this:
as §2

Assay [11] has the same target. In words: Percentage inhibition against beta-Lactamase in the presence of detergent 0.01% Triton X-100 was determined at a concentration of 25 uM. The method in brief: as §2
The target of assay [12] is T1, Beta-lactamase. In words: Inhibitory activity against Beta-lactamase from DMSO stock was determined.

T1 sequence (P00811 whole entry): as above

As for `O=C1NCc2c1c1c3ccccc3[nH]c1c1[nH]c3ccccc3c21` [STAUROSPORINONE], the inhibition in [1] worked out at 17%; in assay [3], 80%. Moreover, the IC50 against Beta-lactamase [2] was 8 µM.

For `CC(=O)c1c(O)c(C)c(O)c(Cc2c(O)c3c(c(C(=O)/C=C/c4ccccc4)c2O)OC(C)(C)C=C3)c1O` [ROTTLERIN], it took 1.2 µM to reach half-maximal inhibition at Beta-lactamase [2] (IC50). Moreover, the figures for the inhibition in assay [4] and in assay [5] were 5% and 90%, respectively.

In the case of `OB(O)c1cc2ccccc2s1`, the inhibition in assay [6] was 87%; in [7], 86%.

As to `Clc1ccc(CSC(Cn2ccnc2)c2ccc(Cl)cc2Cl)cc1` (configuration not stated) [SULCONAZOLE], on Beta-lactamase [2], the half-inhibitory concentration (IC50) worked out at 14 µM.

With `Oc1ccc(/N=N/c2ccc(Br)cc2)cc1`, the inhibition stood at 10% in [1] and 91% in [3].

Take `O=S(=O)(O)c1cc(O)c(/N=N/c2ccc3ccccc3c2O)c2ccccc12`: in assay [8], the inhibition came to 68%.

For the compound `O=c1c(O)c(-c2ccc(O)c(O)c2)oc2cc(O)cc(O)c12`, the results for the inhibition in assay [9], in [10] and in assay [11] were 43%, 68% and 25%, respectively.

Regarding `COC(=O)C1=C(C)NC(C)=C(C(=O)OCCN(C)Cc2ccccc2)C1c1cccc([N+](=O)[O-])c1` (configuration not stated) [NICARDIPINE], the IC50 at Beta-lactamase [12] and at Beta-lactamase [2] was 20 µM throughout.

In general, inhibition refers to the share of the control response that was lost under treatment. The term IC50 denotes the concentration at which inhibition is half-maximal. Higher therefore signals weaker potency.

These data come from ChEMBL document CHEMBL1144937, “A specific mechanism of nonspecific inhibition” (J Med Chem, 2003).
